In ChEMBL document CHEMBL4725241, “Discovery of BMS-986235/LAR-1219: A Potent Formyl Peptide Receptor 2 (FPR2) Selective Agonist for the Prevention of Heart Failure” (J Med Chem, 2020):
Activity calls are given as the source filed them. No cut-off for these calls is given here.

Columns and labels:
[1] = molecular target: T1, N-formyl peptide receptor 2 (Homo sapiens, UniProt P25090); assay: Agonist activity at human FPR2 expressed in HEK 293 cells co-expressing Galpha15 measured every 1.5 sec for 80 sec by Fluo-4 NW staining based scanning fluorometric method; assay type: cell-based, HEK293
T1 sequence (P25090 whole entry): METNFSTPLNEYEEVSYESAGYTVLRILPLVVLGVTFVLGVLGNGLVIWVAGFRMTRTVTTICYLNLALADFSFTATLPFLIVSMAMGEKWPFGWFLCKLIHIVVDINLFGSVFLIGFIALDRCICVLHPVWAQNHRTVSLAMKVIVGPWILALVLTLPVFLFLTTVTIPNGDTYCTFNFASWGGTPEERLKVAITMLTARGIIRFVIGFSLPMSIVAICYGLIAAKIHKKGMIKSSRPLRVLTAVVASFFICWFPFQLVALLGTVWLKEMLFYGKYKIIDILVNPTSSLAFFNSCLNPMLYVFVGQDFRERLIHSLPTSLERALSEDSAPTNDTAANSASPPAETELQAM
How it was run: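 HEK293 cells were transiently co-transfected with FPR plus Gα15 (Lipofectamine 2000), then reseeded after 24 h on poly-D-lysine plates and grown one more day. Cells were loaded with Fluo-4 NW for 45 min at 37°C. Compound was added and fluorescence (ex 485/em 525 nm) read for 80 s at 1.5 s intervals. Response = maximal peak minus basal.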

Cytochrome P450 3A4 = Cytochrome P450 3A4 (Homo sapiens, UniProt P08684); assay: Inhibition of recombinant human CYP3A4; assay type: ADME
Sequence of Cytochrome P450 3A4 (P08684 whole entry): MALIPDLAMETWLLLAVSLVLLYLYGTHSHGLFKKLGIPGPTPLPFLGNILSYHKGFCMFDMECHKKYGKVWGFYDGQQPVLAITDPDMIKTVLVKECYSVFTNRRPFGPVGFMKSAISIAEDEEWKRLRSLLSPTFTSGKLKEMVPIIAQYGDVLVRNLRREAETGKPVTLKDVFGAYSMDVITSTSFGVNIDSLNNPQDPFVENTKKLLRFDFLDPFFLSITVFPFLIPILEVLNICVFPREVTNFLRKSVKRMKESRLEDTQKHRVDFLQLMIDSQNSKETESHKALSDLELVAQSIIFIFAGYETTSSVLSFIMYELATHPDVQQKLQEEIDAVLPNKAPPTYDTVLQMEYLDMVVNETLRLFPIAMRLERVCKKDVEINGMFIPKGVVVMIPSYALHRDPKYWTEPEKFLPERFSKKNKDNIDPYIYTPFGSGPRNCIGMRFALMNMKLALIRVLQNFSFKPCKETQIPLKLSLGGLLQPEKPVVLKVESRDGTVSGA

[2] = molecular target: T2, Formyl peptide receptor 2 (Mus musculus, UniProt O88536); assay: Agonist activity at mouse FPR2 expressed in CHO cells assessed as reduction cAMP accumulation incubated for 1 hr by TR-FRET assay; assay type: cell-based
T2 sequence (O88536 whole entry): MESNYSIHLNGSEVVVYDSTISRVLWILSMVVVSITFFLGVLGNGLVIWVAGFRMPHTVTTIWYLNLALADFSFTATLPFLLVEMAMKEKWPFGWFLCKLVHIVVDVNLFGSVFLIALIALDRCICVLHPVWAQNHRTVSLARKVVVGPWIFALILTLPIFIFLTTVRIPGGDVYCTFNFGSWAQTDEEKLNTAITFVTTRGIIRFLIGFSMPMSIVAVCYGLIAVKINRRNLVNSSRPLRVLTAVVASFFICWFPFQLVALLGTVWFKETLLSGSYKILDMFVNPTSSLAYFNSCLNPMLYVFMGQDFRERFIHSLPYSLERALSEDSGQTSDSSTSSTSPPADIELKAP

[3] = molecular target: T1, N-formyl peptide receptor 2; assay: Agonist activity at human FPR2 expressed in CHO-K1 cells assessed as stimulation of beta-arrestin recruitment; assay type: cell-based
CHO [4] = assay: Selectivity ratio of agonist activity at human FPR1 expressed in CHO cells to agonist activity at human FPR2 expressed in CHO cells; assay type: cell-based
How it was run: (§1)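 Ratio of FPR1 to FPR2 EC50 from the CHO-cell forskolin/IBMX cAMP HTRF assay, 30 min at room temperature, 4-parameter logistic fit.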

CHO [5] = assay: Selectivity ratio of agonist activity at mouse FPR1 expressed in CHO cells to agonist activity at mouse FPR2 expressed in CHO cells; assay type: cell-based; how it was run: as §1
Mus musculus [6] = assay: Cardioprotective activity in C57BL/6 mouse model of LAD coronary artery ligation-induced myocardial infarction assessed as reduction in LV chamber area at 0.3 mg/kg, po and measured after 28 days; assay type: functional, organism-based; settings: time 28.0 day
How it was run: (§2)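 Male C57BL/6 mice (10-12 weeks) underwent permanent LAD ligation under ketamine/xylazine, with shams having an untightened suture. Compound (0.3 mg/kg/d) or vehicle was given by oral gavage once daily (5 mL/kg) from post-MI day 4 for 24 days. Endpoints were taken at 28 days post-MI; scar length was quantified from LV cross sections.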

Mus musculus [7] = assay: Cardioprotective activity in C57BL/6 mouse model of LAD coronary artery ligation-induced myocardial infarction assessed as reduction in heart weight at 0.3 mg/kg, po and measured after 28 days; assay type: functional, organism-based; settings: time 28.0 day; how it was run: as §2
[8] = Volume of distribution at steady state in cynomolgus monkey at 1 mg/kg, iv by LC-MS/MS analysis; assay type: ADME, organism-based, Macaca fascicularis; settings: in vivo, read-out: Vdss
How it was run: (§3)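 Male animals received intravenous solution in DMSO/PEG400/saline (5/47.5/47.5). EDTA plasma was extracted with methanol/acetonitrile (1:1) plus internal standard and quantified by LC-MS/MS. AUC0-inf was calculated by the trapezoidal rule with terminal-phase kel extrapolation.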

[9] = Total clearance in Crl:CD(SD) rat at 1 mg/kg, iv by LC-MS/MS analysis; assay type: ADME, organism-based; settings: in vivo; how it was run: as §3
[10] = Total clearance in cynomolgus monkey at 1 mg/kg, iv by LC-MS/MS analysis; assay type: ADME, organism-based, Macaca fascicularis; settings: in vivo; how it was run: as §3
[11] = Cmax in BALB/cCrSlc mouse at 1 mg/kg, po by LC-MS/MS analysis; assay type: ADME, organism-based; parameters: route oral, dose 1 mg/kg; settings: in vivo
How it was run: (§4)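 Male animals dosed orally with a suspension in 0.5% MC. Blood was taken into EDTA 2K capillaries and plasma was stored frozen. Plasma was mixed with methanol/acetonitrile (1:1) plus internal standard, centrifuged, and drug was measured by LC-MS/MS. AUC0-inf was obtained by the trapezoidal rule, extrapolated with kel from the terminal phase. t1/2 = ln2/kel.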

[12] = Cmax in cynomolgus monkey at 3 mg/kg, po by LC-MS/MS analysis; assay type: ADME, organism-based, Macaca fascicularis; parameters: route oral, dose 3 mg/kg; settings: in vivo; how it was run: as §4
[13] = Half life in BALB/cCrSlc mouse at 1 mg/kg, po by LC-MS/MS analysis; assay type: ADME, organism-based; settings: in vivo; how it was run: as §4
[14] = Half life in Crl:CD(SD) rat at 1 mg/kg, po by LC-MS/MS analysis; assay type: ADME, organism-based; settings: in vivo; how it was run: as §4
[15] = AUC (0 to infinity) in BALB/cCrSlc mouse at 1 mg/kg, po by LC-MS/MS analysis; assay type: ADME, organism-based; parameters: time infinity, route oral, dose 1 mg/kg; settings: in vivo; how it was run: as §4
[16] = Oral bioavailability in Crl:CD(SD) rat at 1 mg/kg by LC-MS/MS analysis; assay type: ADME, organism-based; settings: in vivo
How it was run: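 Oral bioavailability = (AUC0-inf,po/dose po)/(AUC0-inf,iv/dose iv) × 100. Oral dosing used a 0.5% MC suspension. IV dosing used a DMSO/PEG400/saline (5/47.5/47.5) solution, with CD1(ICR) mice for the iv arm. Plasma drug levels were measured by LC-MS/MS after methanol/acetonitrile extraction with internal standard.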

[17] = Oral bioavailability in Beagle dog at 1 mg/kg by LC-MS/MS analysis; assay type: ADME, organism-based, Canis lupus familiaris; settings: in vivo
[18] = Clearance in rat liver microsome at 0.1 umol/l and measured for 60 mins by LC-MS/MS analysis; assay type: ADME; settings: microsomes, 1 h, 0.1 µM, dose 0.1 µmol/L
How it was run: (§5)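 Liver microsomes (1 mg protein/mL final) with an NADPH regenerating system were preincubated 5 min at 37°C, then given 0.1 µmol/L compound. Samples were taken at 0-60 min, quenched in methanol/acetonitrile with internal standard, and analysed by LC-MS/MS. Runs were in triplicate. kel came from 5-30 min points. CLint = kel/protein concentration (mL/min/mg protein).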

[19] = Clearance in monkey liver microsome at 0.1 umol/l and measured for 60 mins by LC-MS/MS analysis; assay type: ADME, Macaca mulatta; settings: rhesus monkey, microsomes, 1 h, 0.1 µM, dose 0.1 µmol/L; how it was run: as §5
[20] = Clearance in human liver microsome at 0.1 umol/l and measured for 60 mins by LC-MS/MS analysis; assay type: ADME; settings: microsomes, 1 h, 0.1 µM, dose 0.1 µmol/L; how it was run: as §5
Mus musculus [21] = assay: Antiinflammatory activity in mouse assessed as increase in LPS-induced IL-10 expression at 0.3 mg/kg, po

EC50 [1]: 0.41 nM
IC50 (Cytochrome P450 3A4): > 20 µM
EC50 [2]: 0.5 nM
EC50 [3]: 130 nM
Vd [8]: 1.2 L/kg
clearance [9]: 49 mL/min/kg
clearance [10]: 12 mL/min/kg
Cmax [11]: 160 nM
Cmax [12]: 800 nM
half-life [13]: 40.8 min
half-life [14]: 228 min
AUC(0-inf) [15]: 0.12 µM·h
bioavailability [16]: 67%
bioavailability [17]: 50%
CLH [18]: 0.021 mL/min/mg
CLH [19]: 0.03 mL/min/mg
CLH [20]: 0.0033 mL/min/mg
Structure (SMILES): COc1cc(F)c([C@@H]2CNC(=O)[C@H]2NC(=O)Nc2ccccc2)c(F)c1 [BMS-986235]
Ratio EC50 (CHO [4]): 80
Ratio EC50 (CHO [5]): 1000
Activity (Mus musculus [6]): Active
Activity (Mus musculus [7]): Active
Activity (Mus musculus [21]): Active
